Measured values as given in ChEMBL document CHEMBL2331230, “Synthesis, anticancer and antioxidant activities of 2,4,5-trimethoxy chalcones and analogues from asaronaldehyde: structure-activity relationship” (Eur J Med Chem, 2013).
≈ marks a conversion by molar mass, not a printed value.

Key:
[1] = Antioxidant activity in rat erythrocytes assessed as inhibition of phenyl hydrazine-induced haemolysis after 1 hr; type: functional, cell-based; settings: erythrocyte
How it was run: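 20% PCV erythrocyte suspension made from rat blood. Samples at various concentrations combined with 0.5 mM phenyl hydrazine and erythrocyte suspension in phosphate buffered saline (3 ml total). Incubated 37 °C for 1 h, centrifuged 1000 g for 10 min, supernatant absorbance at 540 nm. α-Tocopherol as positive control.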

HeLa = experiment: Cytotoxicity against human HeLa cells assessed as growth inhibition after 72 hrs by MTT assay; type: functional, cell-based
How it was run: (§1)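 Cells grown in DMEM with 10% FBS, seeded at 10,000 per well, and treated after 24 h with a concentration series ending at […]; pristimerin as positive control. After 72 h, MTT (5 mg/ml) added for 3 h. Formazan dissolved in DMSO, read at 570 nm. IC50 is the concentration giving 50% growth inhibition; mean ± S.D. of three tests in triplicate.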

[2] = Antioxidant activity assessed as nitric oxide scavenging activity after 2.5 hrs by Griess assay; type: functional
How it was run: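 Sodium nitroprusside, 10 mM in phosphate saline buffer pH 7.4, added to samples at various concentrations and held 2.5 h at room temperature. Nitrite detected with Griess reagent at 546 nm against a blank. Inhibition (%) = (1 − A1/A0)×100, with A0 the control. Ascorbic acid as standard. Means of triplicates from three independent experiments.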

SW982 = experiment: Cytotoxicity against human SW982 cells assessed as growth inhibition after 72 hrs by MTT assay; type: functional, cell-based; settings: SW982, 72 h; how it was run: as §1
MCF7 = experiment: Cytotoxicity against human MCF7 cells assessed as growth inhibition after 72 hrs by MTT assay; type: functional, cell-based; settings: MCF7, 72 h; how it was run: as §1
[3] = system: Radical scavenging activity; experiment: Antioxidant activity assessed as DPPH free radical scavenging activity after 15 mins by spectrophotometric analysis; type: functional
How it was run: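 Test samples at several concentrations mixed with stock DPPH (final concentration not stated), made up to 3 ml in methanol, incubated 15 min. Absorbance at 517 nm read against a sample-free blank. Ascorbic acid at various concentrations as standard. Values are means of triplicates from three independent experiments.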

SMILES | IC50 [1] [µg/mL] | IC50 (HeLa) [µM] | IC50 [2] [µg/mL] | IC50 (SW982) [µM] | IC50 (MCF7) [µM] | IC50 [3] [µg/mL]
COc1cc(OC)c(OC)cc1/C=C/C(=O)c1ccc(Cl)cc1 | 2.298 (≈ 6.91 µM) | 36.5 | 2.014 (≈ 6.05 µM) | 58.5 | 29.5 | 4.593 (≈ 13.8 µM)
COc1ccc(C(=O)/C=C/c2cc(OC)c(OC)cc2OC)cc1 | 2.178 (≈ 6.63 µM) | 37.6 | 2.07 (≈ 6.3 µM) | 60.5 | 33.9 | 4.394 (≈ 13.4 µM)
COc1cc(OC)c(OC)cc1/C=C/C(=O)c1ccc([N+](=O)[O-])cc1 | 2.337 (≈ 6.81 µM) | > 150 | 1.982 (≈ 5.77 µM) | > 150 | > 150 | 4.754 (≈ 13.8 µM)
COc1cc(OC)c(OC)cc1/C=C/C(=O)c1ccc(Br)cc1 | 2.3 (≈ 6.1 µM) | 31.7 | 2.224 (≈ 5.9 µM) | 38.2 | 18.3 | 4.318 (≈ 11.4 µM)
COc1cc(OC)c(OC)cc1/C=C/C(=O)c1ccc(O)cc1 | 2.285 (≈ 7.27 µM) |  | 2.502 (≈ 7.96 µM) | 155 | 182 | 4.293 (≈ 13.7 µM)
COc1cc(OC)c(OC)cc1/C=C/C(=O)c1ccc(O)cc1O | 2.373 (≈ 7.18 µM) | 37.6 | 2.763 (≈ 8.36 µM) | 32.4 | 33.8 | 4.368 (≈ 13.2 µM)
COc1cc(OC)c(OC)cc1/C=C/C(=O)c1cc(O)ccc1O | 2.103 (≈ 6.37 µM) | > 150 | 2.444 (≈ 7.4 µM) | > 150 | > 150 | 2.653 (≈ 8.03 µM)
COc1cc(OC)c(C(=O)/C=C/c2cc(OC)c(OC)cc2OC)c(OC)c1 | 2.134 (≈ 5.49 µM) | 108 | 1.977 (≈ 5.09 µM) | 96.5 | 51.4 | 5.023 (≈ 12.9 µM)
COc1cc(OC)c(OC)cc1/C=C/C(=O)c1cc(OCc2ccccc2)cc(OCc2ccccc2)c1 | 2.167 (≈ 4.24 µM) | 26.9 | 2.092 (≈ 4.1 µM) | 69.9 | 23.3 | 5.002 (≈ 9.8 µM)
COc1cc(OC)c(OC)cc1/C=C/C(=O)c1cc(OC(C)=O)ccc1OC(C)=O | 2.327 (≈ 5.62 µM) | 57.9 | 2.37 (≈ 5.72 µM) | 78.5 | 63.7 | 4.65 (≈ 11.2 µM)
COc1cc(OC)c(-c2cc(=O)c3ccc(O)cc3o2)cc1OC | 2.147 (≈ 6.54 µM) | > 150 | 2.273 (≈ 6.92 µM) | > 150 | > 150 | 4.808 (≈ 14.6 µM)
COc1cc(OC)c(-c2cc(=O)c3cc(O)ccc3o2)cc1OC | 2.141 (≈ 6.52 µM) | > 150 | 2.142 (≈ 6.52 µM) | > 150 | > 150 | 4.487 (≈ 13.7 µM)
COc1cc(OC)c(-c2cc(=O)c3cc(Cl)ccc3o2)cc1OC | 2.125 (≈ 6.13 µM) | > 150 | 2.145 (≈ 6.19 µM) | > 150 | > 150 | 4.973 (≈ 14.3 µM)
COc1cc(OC)c(-c2oc3ccc(Cl)cc3c(=O)c2O)cc1OC | 2.144 (≈ 5.91 µM) | > 150 | 2.106 (≈ 5.81 µM) | > 150 | > 150 | 4.68 (≈ 12.9 µM)
COc1cc(OC)c(-c2oc3ccc(O)cc3c(=O)c2O)cc1OC | 2.154 (≈ 6.26 µM) | > 150 | 2.33 (≈ 6.77 µM) | > 150 | > 150 | 4.496 (≈ 13.1 µM)
COc1cc(OC)c(C2CC(=O)c3cc(O)ccc3O2)cc1OC (centres undefined) | 2.14 (≈ 6.48 µM) | > 150 | 2.434 (≈ 7.37 µM) | > 150 | > 150 | 4.566 (≈ 13.8 µM)
COc1cc(OC)c(OC)cc1/C=C/C(=O)c1cccc([N+](=O)[O-])c1 | 2.209 (≈ 6.43 µM) | 130 | 2.348 (≈ 6.84 µM) | 101 | > 150 | 4.309 (≈ 12.6 µM)
COc1cc(OC)c(OC)cc1/C=C/C(=O)c1ccc(C)cc1 | 2.236 (≈ 7.16 µM) | 42.2 | 2.181 (≈ 6.98 µM) | 81.1 | 33 | 4.325 (≈ 13.8 µM)
COc1cc(OC)c(OC)cc1/C=C/C(=O)c1ccccc1 | 2.225 (≈ 7.46 µM) | > 150 | 2.012 (≈ 6.74 µM) | > 150 | > 150 | 4.506 (≈ 15.1 µM)
COc1cc(OC)c(OC)cc1/C=C/C(=O)c1ccc(F)cc1 | 2.216 (≈ 7.01 µM) | 28.6 | 1.963 (≈ 6.21 µM) | 32.5 | 30 | 4.71 (≈ 14.9 µM)
COc1cc(OC)c(OC)cc1/C=C/C(=O)c1ccc(N2CCOCC2)cc1 | 2.121 (≈ 5.53 µM) | > 150 | 2.078 (≈ 5.42 µM) | > 150 | > 150 | 4.269 (≈ 11.1 µM)
COc1cc(OC)c(OC)cc1/C=C/C(=O)c1ccc(-n2ccnc2)cc1 | 2.481 (≈ 6.81 µM) | > 150 | 1.972 (≈ 5.41 µM) | > 150 | > 150 | 4.757 (≈ 13.1 µM)
COc1cc(OC)c(OC)cc1/C=C/C(=O)c1ccc(Cl)c([N+](=O)[O-])c1 | 2.151 (≈ 5.69 µM) | 16.5 | 1.99 (≈ 5.27 µM) | 20.6 | 16.4 | 4.472 (≈ 11.8 µM)
COc1cc(OC)c(OC)cc1/C=C/C(=O)c1cc(Cl)ccc1O | 2.233 (≈ 6.4 µM) | > 150 | 2.32 (≈ 6.65 µM) | > 150 | > 150 | 5.073 (≈ 14.5 µM)
COc1cc(C(=O)/C=C/c2cc(OC)c(OC)cc2OC)ccc1O | 2.163 (≈ 6.28 µM) | > 150 | 2.462 (≈ 7.15 µM) | > 150 | 95.5 | 4.31 (≈ 12.5 µM)
COc1cc(OC)c(OC)cc1/C=C/C(=O)c1cccc(C(F)(F)F)c1 | 2.302 (≈ 6.28 µM) | > 150 | 2.085 (≈ 5.69 µM) | > 150 | > 150 | 5.153 (≈ 14.1 µM)
Cc1c(C)c2c(c(C)c1O)CC[C@@](C)(CCC[C@H](C)CCC[C@H](C)CCCC(C)C)O2 [ALPHA-TOCOPHEROL] | 3.658 (≈ 8.49 µM) |  |  |  |  | 
O=C1O[C@H]([C@@H](O)CO)C(O)=C1O [ASCORBIC ACID] |  |  | 2.632 (≈ 14.9 µM) |  |  | 3.039 (≈ 17.3 µM)
CC=Cc1cc(OC)c(OC)cc1OC [CIS-ASARONE] |  | 126 |  | > 150 | 129 | 
COC(=O)[C@]1(C)CC[C@]2(C)CC[C@]3(C)C4=CC=C5C(=CC(=O)C(O)=C5C)[C@]4(C)CC[C@@]3(C)[C@@H]2C1 [PRISTIMERIN] |  | 3.42 |  | 1.28 | 0.87 | 
